Laboratory results published in ChEMBL document CHEMBL1149866, “Cytotoxic diterpenoids from Euphorbia helioscopia” (J Nat Prod, 2008).
pIC50: −log10 of the molar value.

Columns and labels:
MDA-MB-231 = assay: Cytotoxicity against human MDA-MB-231 cells by MTT method; format: functional, cell-based
Method in brief: (§1)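 HeLa (human cervical carcinoma) and MDA-MB-231 (breast tumor) cells; MTT viability read-out run per a previously published protocol; IC50 determined; adriamycin as positive control.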

HeLa = assay: Cytotoxicity against human HeLa cells by MTT method; format: functional, cell-based; method in brief: as §1

CC(=O)O[C@@H]1C[C@@H](OC(C)=O)C(C)(C)[C@H](O)[C@H]2O[C@@]3(C[C@H](C)[C@H](OC(=O)c4ccccc4)[C@@H]3/C=C/1C)[C@@H](OC(C)=O)[C@H]2C
pIC50 (MDA-MB-231): < 5.00
pIC50 (HeLa): < 5.00

CC(=O)O[C@@H]1[C@H](C)/C=C/C(C)(C)C(=O)C[C@@H](OC(=O)c2ccccc2)/C(CO)=C/[C@H]2[C@@H](OC(=O)c3ccccc3)[C@H](C)C[C@]12OC(C)=O
pIC50 (MDA-MB-231): < 5.00
pIC50 (HeLa): < 5.00

CC(=O)O[C@H]1[C@@H](C)/C=C/C(C)(C)[C@H](O)C[C@@H](O)/C(C)=C/[C@H]2[C@@H](OC(=O)c3ccccc3)[C@@H](C)C[C@@]21O
pIC50 (MDA-MB-231): < 5.00
pIC50 (HeLa): < 5.00

CC(=O)O[C@@H]1[C@H]2O[C@@]3(C[C@H](C)[C@H](OC(=O)c4ccccc4)[C@@H]3/C=C(\C)[C@H](OC(C)=O)C[C@@H](OC(C)=O)C1(C)C)[C@@H](OC(C)=O)[C@H]2C
pIC50 (MDA-MB-231): < 5.00
pIC50 (HeLa): < 5.00

CC(=O)O[C@@H]1C[C@@H](OC(C)=O)C(C)(C)/C=C/[C@H](C)[C@H](OC(C)=O)[C@@]2(O)C[C@H](C)[C@H](OC(=O)c3ccccc3)[C@@H]2/C=C/1CO
pIC50 (MDA-MB-231): < 5.00
pIC50 (HeLa): < 5.00

CC(=O)O[C@@H]1C[C@@H](O)C(C)(C)/C=C/[C@H](C)[C@H](OC(C)=O)[C@@]2(O)C[C@H](C)[C@H](OC(=O)c3ccccc3)[C@@H]2/C=C/1C [EUPHORNIN B]
pIC50 (MDA-MB-231): < 5.00
pIC50 (HeLa): < 5.00

CC(=O)O[C@@H]1C[C@@H](OC(C)=O)C(C)(C)/C=C/[C@H](C)[C@H](OC(C)=O)[C@@]2(O)C[C@H](C)[C@H](OC(=O)c3ccccc3)[C@@H]2/C=C/1C [EUPHORNIN]
pIC50 (MDA-MB-231): 4.87
pIC50 (HeLa): 5.51

CC(=O)O[C@@H]1[C@H](C)/C=C/C(C)(C)C(=O)C[C@@H](OC(=O)c2ccccc2)/C(C)=C/[C@H]2[C@@H](OC(=O)c3ccccc3)[C@H](C)C[C@]12OC(C)=O [EUPHOSCOPIN C]
pIC50 (MDA-MB-231): < 5.00
pIC50 (HeLa): < 5.00

CC1=C2C=C3CC[C@@H]4C(C)(C)[C@H](O)CC[C@@]4(C)[C@@H]3C[C@H]2OC1=O [HELIOSCOPINOLIDE A]
pIC50 (MDA-MB-231): 5.68
pIC50 (HeLa): 6.96
